Data: paper PMC5529739 (CPT: Pharmacometrics & Systems Pharmacology, 2017)

Columns and labels:
[1] = range 100–1,800 μg; cited from earlier work
[2] = type: in vivo, human
Procedure, shortened: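 Oral b.i.d. dosing titrated in 200 μg steps to each patient's tolerated dose, max 1,600 μg b.i.d. Trough plasma samples at baseline and weeks 4–52, plus one week-16 window sample. Model-predicted steady-state AUC at the individual maintenance dose gave AUCcombined (1/38 parent + 37/38 metabolite); placebo exposure was set to 2.5 ng/mL. Lab values were averaged per subject over weeks 8–52, not imputed, and fitted by log-linear regression on log10 exposure and baseline.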

platelet aggregation = conditions: clinically relevant concentrations, healthy subjects; cited from earlier work
[3] = cited from earlier work
[4] = Population PK model of selexipag and ACT-333679 in PAH patients; type: in vivo, human; conditions: for Vd/F: human, plasma, oral; for AUC over a dosing interval at steady state, higher in PAH patients than in healthy subjects: patient model vs healthy subject model
human IP receptor = conditions: human pulmonary arterial smooth muscle cells, cellular shape change; cited from earlier work
[5] = PAH patients, population estimate
[6] = body weight 96 kg vs reference patient 70 kg
[7] = total bilirubin 5 μmol/L vs reference 10 μmol/L
[8] = total bilirubin 25 μmol/L vs reference 10 μmol/L

## CC(C)N(CCCCOCC(=O)NS(C)(=O)=O)c1cnc(-c2ccccc2)c(-c2ccccc2)n1 [selexipag, Selexipag]
[1]
  Dose proportionality of PK: dose‐proportional
[2]; AUCcombined at steady state
  Probability of a treatment-emergent AE of hemorrhage and gastrointestinal hemorrhage: relationship to exposure: no statistically significant relationship to exposure
[2]; at the highest exposure, 12.03 μmol/L with placebo
  Total bilirubin, model-predicted: 10.58 µmol/L
[2]; at the highest exposure, 138.84 G/L with placebo
  Hemoglobin, model-predicted: 134.58 G/L
[2]; at the highest exposure, 667 with no exposure (placebo)
  Plasma NT pro-BNP, model-predicted: 475 ng/mL
[2]; at the highest predicted steady-state exposure, reference patient, 369 m on placebo
  6-MWD at steady state, model-predicted: 392 m
Platelet aggregation
  Effect on platelet aggregation: no effect
[3]; 99% confidence interval 0.46–0.78, P < 0.001
  Hazard ratio for a primary endpoint event (death or a complication associated with underlying PAH) vs placebo: 0.6
[3]
  NT pro-BNP levels in the presence of selexipag: significantly lower
[3]; week 26, across doses
  6-MWD difference between placebo and selexipag: 12 m
[4]; [5]
  k12, transfer rate constant central to peripheral compartment selexipag: 0.09 h⁻¹
  k21, transfer rate constant peripheral to central compartment selexipag: 0.06 h⁻¹
  ka, absorption rate constant: 0.71 h⁻¹
  kmet, metabolism rate constant selexipag to ACT-333679: 0.67 h⁻¹
[4]; PAH patients, population estimate, 70 kg, total bilirubin 10 μmol/L
  CL/F, apparent selexipag clearance: 19.10 L/h
[4]; body weight 51 kg vs reference patient 70 kg
  AUCss, covariate effect on exposure over a steady-state dosing interval: +30%
[4]; [6]
  AUCss, covariate effect on exposure over a steady-state dosing interval: −20%
[4]
  Vd/F: 12.9 L
  AUC over a dosing interval at steady state, higher in PAH patients than in healthy subjects: 30%
[4]; male vs female
  AUCss, covariate effect on exposure over a steady-state dosing interval: No change
[4]; power coefficient, CL=CLpop (bilirubin/10)^coefficient, bilirubin at baseline
  Total bilirubin on CL/F, covariate effect: −0.40
[4]; power coefficient, CL=CLpop (bw/70)^coefficient
  Body weight on CL/F, covariate effect: 0.61
[4]; power coefficient, Vp=Vp,pop (bw/70)^coefficient
  Body weight on Vp/F, covariate effect: 1.2
[4]; [7]
  AUCss, covariate effect on exposure over a steady-state dosing interval: −20%
[4]; [8]
  AUCss, covariate effect on exposure over a steady-state dosing interval: +30%

## CC(C)N(CCCCOCC(=O)O)c1cnc(-c2ccccc2)c(-c2ccccc2)n1 [ACT‐333679]
Platelet aggregation
  Effect on platelet aggregation: no effect
Human IP receptor
  Potency in activating the human IP receptor relative to selexipag: 37 fold
[4]; [5]
  k43, transfer rate constant peripheral to central compartment ACT-333679: 0.18 h⁻¹
[4]; [6]
  AUCss, covariate effect on exposure over a steady-state dosing interval: −10%
[4]
  Vd/F: 4.65 L
  AUC over a dosing interval at steady state, higher in PAH patients than in healthy subjects: 20%
[4]; male vs female
  AUCss, covariate effect on exposure over a steady-state dosing interval: −13%
[4]; power coefficient, Vm=Vm,pop (bw/70)^coefficient
  Body weight on Vm/F, covariate effect: 0.88
[4]; [7]
  AUCss, covariate effect on exposure over a steady-state dosing interval: −20%
[4]; [8]
  AUCss, covariate effect on exposure over a steady-state dosing interval: +30%
